The nature of series [1]: Drug metabolism in human liver S9 fraction assessed as psilocin formation at 2.5 uM after 120 mins by LC-MS analysis. The following applies: s9, 2 h. It is filed as ADME, subcellular. An outline of the steps: (§1)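 2.5 μM compound in 50 mM potassium phosphate pH 7.4 with 3 mM MgCl2, 1 mM EDTA and an NADPH regenerating system. Incubated at 37 °C with human liver or intestinal S9 or microsomes (400 μg/mL protein) or 10% human AB serum. Acetonitrile quench, then LC-MS; psilocin concentration read at 120 min.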

Series [2] is described as follows: Drug metabolism in human intestine S9 fraction assessed as psilocin formation at 2.5 uM after 120 mins by LC-MS analysis. Format: ADME, subcellular. The following applies: s9, 2 h. The procedure, abridged:
as §1

Series [3] is described as follows: Drug metabolism in human serum assessed as psilocin formation at 2.5 uM after 120 mins by LC-MS analysis. It is filed as ADME, cell-free. The following applies: 2 h. An outline of the steps: as §1
Series [4] can be described thus: Metabolic stability in human serum assessed as half life at 2.5 uM measured upto 120 mins in presence of NADPH by LC-MS analysis. It is filed as ADME, cell-free. Conditions: 2 h. An outline of the steps: (§2)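 2.5 μM compound at 37 °C in 50 mM potassium phosphate pH 7.4 with 3 mM MgCl2, 1 mM EDTA and an NADPH regenerating system. […] Sampled at 0–120 min in 20-min steps, acetonitrile quench, LC-MS of parent. T1/2 from one-phase exponential decay fit.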

Series [5] can be described thus: Metabolic stability in human liver S9 fraction assessed as half life at 2.5 uM measured upto 120 mins in presence of NADPH by LC-MS analysis. Format: ADME, subcellular. Conditions: s9, 2 h, 2.5 µM. An outline of the steps:
as §2

Series [6] in a line: Metabolic stability in human intestine S9 fraction assessed as half life at 2.5 uM measured upto 120 mins in presence of NADPH by LC-MS analysis. The following applies: s9, 2 h. It is filed as ADME, subcellular. The procedure, abridged:
as §2

Series [7] in a line: Metabolic stability in human intestine microsomes assessed as half life at 2.5 uM measured upto 120 mins in presence of NADPH by LC-MS analysis. Format: ADME, Microsome. Conditions: 2 h. An outline of the steps:
as §2

Series [8] can be described thus: Metabolic stability in human liver microsomes assessed as half life at 2.5 uM measured upto 120 mins in presence of NADPH by LC-MS analysis. It is filed as ADME, Microsome. Conditions: microsomes, 2 h, 2.5 µM. The procedure, abridged:
as §2

A short description of series [9]: Drug metabolism in human liver microsomes assessed as psilocin formation at 2.5 uM after 120 mins by LC-MS analysis. The following applies: 2 h. Format: ADME, Microsome. The procedure, abridged: as §1
For orientation: Liver microsomes are vesicles of endoplasmic reticulum, rich in cytochrome P450 enzymes.

A short description of series [10]: Drug metabolism in human intestine microsomes assessed as psilocin formation at 2.5 uM after 120 mins by LC-MS analysis. Format: ADME, Microsome. The following applies: 2 h. The procedure, abridged: as §1
Series [11] can be described thus: Drug metabolism in po dosed C57BL/6 mouse assessed as psilocin formation measured upto 24 hrs by LC-MS analysis. It is filed as ADME, organism-based. Conditions: in vivo, dose 1-10 mg/kg.
Series [12] is described as follows: Drug metabolism in C57BL/6 mouse assessed as psilocin formation at 10 mg/kg, po measured after 8 hrs by LC-MS analysis. Conditions: in vivo. It is filed as ADME, organism-based.

Each structure is given as a SMILES string.

Consider `CC(C)[Si](C(C)C)(C(C)C)n1cc(CCN(C)C)c2c(OC(=O)OCC3CC3)cccc21`, for which the Drug metabolism in [1] amounted to 0.072 µM; in series [2], 0.018 µM; in series [3], 0 µM; in series [9], 0.186 µM; in series [10] it was 0.096 µM. The t1/2 is reported as 26 min in [4]; 49 min in series [5]; 24 min in [6]; 24 min in series [7]; 31 min in [8].
For the compound `CN(C)CCc1c[nH]c2cccc(O[Si](c3ccccc3)(c3ccccc3)C(C)(C)C)c12`, the Drug metabolism in series [1], in series [2], in series [3], in series [9] and in series [10] was 0 µM each time. In addition, the t1/2 turned out to be 391 min in series [5] and 229 min in [8].
Take `CCC(=O)Oc1cccc2c1c(CCN(C)C)cn2[Si](C(C)C)(C(C)C)C(C)C`: the Drug metabolism in series [1] was determined as 0.204 µM; in series [2] it was 0 µM; in series [3], 0 µM; in series [9], 0.244 µM; in series [10], 0.053 µM. The t1/2 amounted to 49 min in [4]; 3 min in series [5]; 2 min in [6]; 2 min in series [7]; 2 min in series [8].
`CC(C)[Si](C(C)C)(C(C)C)n1cc(CCN(C)C)c2c(OC(=O)Sc3ccccc3)cccc21`: the Drug metabolism in [1] is 0.133 µM; in series [2] it was 0 µM; in series [3] it was 0 µM; in [9] it was 0.206 µM; in series [10], 0 µM. Also, the t1/2 turned out to be 32 min in series [4]; 7 min in series [5]; 24 min in series [6]; 13 min in series [7]; 9 min in [8].
With `CN(C)CCc1c[nH]c2cccc(OP3(=O)OCC(C)(C)CO3)c12`, the Drug metabolism in series [1] is 0.011 µM; in series [2], 0 µM; in [3], 0 µM; in series [9], 0 µM; in series [10] it was 0 µM.
In the case of `CC(C)[Si](C(C)C)(C(C)C)n1cc(CCN(C)C)c2c(OCc3ccc(F)cc3)cccc21`, the Drug metabolism in series [1], in series [2], in series [3], in series [9] and in series [10] was 0 µM in each case. The t1/2 came to 60 min in series [5], 64 min in series [6], 50 min in series [7] and 27 min in series [8].
For `CC(C)OC(=O)OCOc1cccc2c1c(CCN(C)C)cn2COC(=O)OC(C)C`, the Drug metabolism in series [1] was 0.186 µM; in series [2], 0 µM; in series [3], 0 µM; in [11], “Dose-Dependent Effect”; in series [12], “Metabolite_Notdetected”; in [9] it was 0.056 µM. Moreover, the Drug metabolism in series [10] is 0 µM. Further, the t1/2 in [4] came out at 3 min; in series [5] it was 293 min; in series [6] it was 266 min; in [7] it was 894 min; in [8], 104 min.
Turning to `CN(C)CCc1c[nH]c2cccc(OC(=O)c3cccc(C(=O)Oc4cccc5[nH]cc(CCN(C)C)c45)c3)c12`, the Drug metabolism in series [1], in [2], in [3], in [9] and in series [10] was 0 µM each time. In addition, the t1/2 is reported as 101 min in [4], 445 min in series [6], 621 min in [7] and 241 min in [8].
For `CC(C)[Si](Oc1cccc2[nH]cc(CCN(C)C)c12)(C(C)C)C(C)C`, the Drug metabolism is 0 µM in series [1]; 0 µM in [2]; 0.142 µM in series [3]; “Dose-Dependent Effect” in series [11]; “Metabolite_Notdetected” in series [12]; 0 µM in series [9]. Also, the Drug metabolism in series [10] stood at 0 µM. The t1/2 is listed as 96 min in series [5], 57 min in series [6], 27 min in series [7] and 104 min in series [8].
For `CN(C)CCc1c[nH]c2cccc(OP(=O)(Oc3ccccc3)Oc3ccccc3)c12`, the Drug metabolism in series [1] was 0.073 µM; in series [2] it was 0 µM; in series [3] it was 0.069 µM; in [11], “Dose-Dependent Effect”; in series [12], “Metabolite_Notdetected”; in series [9] it was 0 µM. In addition, the Drug metabolism in series [10] was 0.076 µM. Further, the t1/2 came out at 96 min in [5], 52 min in series [6], 28 min in [7] and 43 min in series [8].
In the case of `COCCOCCOCC(=O)Oc1cccc2[nH]cc(CCN(C)C)c12`, the Drug metabolism in series [1] was found to be 0 µM; in [2], 0 µM; in series [3], 0 µM; in [9] it was 0.494 µM; in [10], 0 µM. In addition, the t1/2 stood at 0.8 min in series [4]; 16 min in series [5]; 72 min in series [6]; 60 min in series [7]; 5 min in [8].
On to `CN(C)CCc1c[nH]c2cccc(OC(=O)OCC(Cl)(Cl)Cl)c12`, for which the Drug metabolism in [1] came to 0.133 µM; in series [2] it was 0 µM; in series [3], 0 µM; in [9], 0.057 µM; in series [10], 0 µM. Further, the t1/2 in series [4] was found to be 182 min; in series [6], 221 min; in series [7], 150 min; in [8], 277 min.
Turning to `CC(C)[Si](C(C)C)(C(C)C)n1cc(CCN(C)C)c2c(OC(=O)c3ccc(Br)cc3)cccc21`, the Drug metabolism in series [1] turned out to be 0.656 µM; in [2], 0.195 µM; in series [3], 0 µM; in series [9], 1.659 µM; in series [10] it was 0.887 µM. Also, the t1/2 was found to be 15 min in series [5], 16 min in series [6], 11 min in series [7] and 25 min in series [8].
As to `COC(=O)c1cccc(C(=O)Oc2cccc3[nH]cc(CCN(C)C)c23)c1`, the Drug metabolism in series [1] stood at 0.451 µM; in [2], 0.166 µM; in series [3] it was 3.148 µM; in series [9] it was 0.919 µM; in series [10], 0.241 µM. In addition, the t1/2 in series [4] came out at 33 min; in series [5] it was 33 min; in [8], 22 min.
Take `CCC(=O)OCOc1cccc2c1c(CCN(C)C)cn2C(=O)CC`: the Drug metabolism came out at 0 µM in series [1]; 0 µM in series [2]; 0 µM in [3]; 0.001 µM in series [9]; 0 µM in [10]. The t1/2 was determined as 0.8 min in [4]; 16 min in [5]; 52 min in series [6]; 22 min in [7]; 13 min in [8].
Consider `CCOC(=O)[C@@H](C)NP(=O)(Oc1ccccc1)Oc1cccc2c1c(CCN(C)C)cn2[Si](C(C)C)(C(C)C)C(C)C` (stereo not given in full), for which the Drug metabolism was 0.153 µM in series [1]; 0.47 µM in series [2]; 0 µM in [3]; 0.324 µM in series [9]; 0 µM in [10]. Besides, the t1/2 in [4] is recorded as 145 min; in [5], 26 min; in series [6] it was 39 min; in [7], 29 min; in series [8], 22 min.

Values taken from ChEMBL document CHEMBL5335796, “Novel Psilocin Prodrugs with Altered Pharmacological Properties as Candidate Therapies for Treatment-Resistant Anxiety Disorders” (J Med Chem, 2024).
